Measurements from ChEMBL document CHEMBL3992530, “Polar aromatic periphery increases agonist potency of spirocyclic free fatty acid receptor (GPR40) agonists inspired by LY2881835” (Eur J Med Chem, 2017).

Tests used:
[1] = target: T1, Free fatty acid receptor 1 (Homo sapiens, UniProt O14842); experiment: Agonist activity at human GPR40 expressed in CHO cells assessed as increase in intracellular calcium flux at 5 uM by Fluo-8 dye based FLIPR assay relative to GW9508; type: functional, cell-based
[2] = target: T1, Free fatty acid receptor 1; experiment: Agonist activity at human GPR40 expressed in CHO cells assessed as increase in intracellular calcium flux by Fluo-8 dye based FLIPR assay; type: functional, cell-based
How it was run: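 Stable CHO-GPR40 line (human receptor), seeded at 12,500 cells/well 24 h before assay. Cells were loaded 1 h with Fluo-8 calcium dye and read on FLIPR Tetra. Agonist response was taken as the maximum fluorescence change over baseline. Dose-response testing gave EC50 from fitted concentration-response curves, with GW9508 run alongside as positive control.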

[3] = Intrinsic clearance in Balb/c mouse liver microsomes at 2 uM in presence of NADPH by HPLC-MS analysis; type: ADME, microsome
How it was run: (§1)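 Microsomes from pooled (50) perfused livers of male BALB/c mice, 0.42 mg protein/mL, in 100 mM K-phosphate pH 7.4 with MgCl2 3.3 mM, NADPH 3 mM, G6P 5.3 mM and G6PDH 0.67 U/ml. Compound was 2 μM (1.6% solvent) at 37°C, sampled at five points over 40 min in duplicate. Reactions were quenched with acetonitrile and analysed by HPLC-MS/MS. kel came from ln(AUC) vs time, T1/2 = 0.693/kel, and CLint was scaled per mg microsomes.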

[4] = Apparent permeability from apical to basolateral direction in human Caco2 cells at 10 uM after 2 hrs by HPLC-MS analysis; type: ADME, cell-based; settings: Caco-2
How it was run: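 Caco-2 cells were grown to 70–80% confluence, then seeded at 1x10⁵ cells/well on 24-well semipermeable inserts and washed twice with PBS. Compound was 10 μM in HBSS with 5,6 mM glucose and 10 mM HEPES, pH 7.4, applied apically in duplicate for 2 h at 37 °C. Receiver concentrations were measured by HPLC-MS, and Papp was computed from acceptor volume, insert area, time and acceptor/initial donor concentration.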

[5] = Half life in Balb/c mouse liver microsomes at 2 uM in presence of NADPH by HPLC-MS analysis; type: ADME, microsome; how it was run: as §1
[6] = target: T2, Free fatty acid receptor 3 (Homo sapiens, UniProt O14843); experiment: Agonist activity at human FFA3 receptor expressed in CHO cells assessed as increase in intracellular calcium flux by Fluo-8 dye based FLIPR assay; type: functional, cell-based
T2 sequence (O14843 whole entry): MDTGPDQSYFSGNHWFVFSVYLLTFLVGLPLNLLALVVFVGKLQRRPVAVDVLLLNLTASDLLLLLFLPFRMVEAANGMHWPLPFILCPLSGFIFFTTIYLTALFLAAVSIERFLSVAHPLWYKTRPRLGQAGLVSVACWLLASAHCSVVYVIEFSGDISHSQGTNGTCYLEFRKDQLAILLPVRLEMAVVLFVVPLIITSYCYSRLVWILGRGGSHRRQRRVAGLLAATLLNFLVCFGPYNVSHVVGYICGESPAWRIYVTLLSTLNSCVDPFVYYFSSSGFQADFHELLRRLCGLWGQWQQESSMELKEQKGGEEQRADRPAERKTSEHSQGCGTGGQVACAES
How it was run: (§2)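 Separate CHO lines stably expressing GPR41, GPR43 or GPR120 (from ECACC) were used for specificity screening in the same format as the FFA1 assay. Cells were plated at 12,500/well 24 h ahead, loaded 1 h with Fluo-8 calcium dye, and read on a FLIPR Tetra. Response was taken as the maximum fluorescence change over baseline.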

[7] = Kinetic aqueous solubility of the compound in PBS buffer […] at pH 7.4 by UV-Visible spectrophotometric analysis; type: physicochemical; settings: read-out: Kinetic_solubility
How it was run: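 Kinetic solubility: a 40 mM DMSO stock was diluted to a nominal 800 μM in duplicate in PBS (138 mM NaCl, 2.7 mM KCl, 10 mM K-phosphate, pH 7.4, 2% final DMSO). Samples were shaken 2 h at 25°C and then filtered. Filtrates were diluted 2-fold in methanol and quantified by UV scan (200-550 nm) against 0, 200 and 400 μM calibrants in 50% methanol/PBS. Values average n = 4.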

[8] = target: T3, Free fatty acid receptor 2 (Homo sapiens, UniProt O15552); experiment: Agonist activity at human FFA2 receptor expressed in CHO cells assessed as increase in intracellular calcium flux by Fluo-8 dye based FLIPR assay; type: functional, cell-based; how it was run: as §2
T3 sequence (O15552 whole entry): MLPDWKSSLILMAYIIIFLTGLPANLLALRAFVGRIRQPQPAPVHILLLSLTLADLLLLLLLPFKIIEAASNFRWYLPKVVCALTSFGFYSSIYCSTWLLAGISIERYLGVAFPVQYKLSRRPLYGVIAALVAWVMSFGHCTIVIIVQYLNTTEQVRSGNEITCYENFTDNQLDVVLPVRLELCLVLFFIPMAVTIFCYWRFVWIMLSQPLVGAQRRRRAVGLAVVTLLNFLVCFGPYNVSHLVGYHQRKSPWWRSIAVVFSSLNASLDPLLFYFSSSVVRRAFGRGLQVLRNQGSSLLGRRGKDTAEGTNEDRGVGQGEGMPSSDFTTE

[9] = target: T4, Free fatty acid receptor 4 (Homo sapiens, UniProt Q5NUL3); experiment: Agonist activity at human GPR120 expressed in CHO cells assessed as increase in intracellular calcium flux by Fluo-8 dye based FLIPR assay; type: functional, cell-based; how it was run: as §2
T4 sequence (Q5NUL3 whole entry): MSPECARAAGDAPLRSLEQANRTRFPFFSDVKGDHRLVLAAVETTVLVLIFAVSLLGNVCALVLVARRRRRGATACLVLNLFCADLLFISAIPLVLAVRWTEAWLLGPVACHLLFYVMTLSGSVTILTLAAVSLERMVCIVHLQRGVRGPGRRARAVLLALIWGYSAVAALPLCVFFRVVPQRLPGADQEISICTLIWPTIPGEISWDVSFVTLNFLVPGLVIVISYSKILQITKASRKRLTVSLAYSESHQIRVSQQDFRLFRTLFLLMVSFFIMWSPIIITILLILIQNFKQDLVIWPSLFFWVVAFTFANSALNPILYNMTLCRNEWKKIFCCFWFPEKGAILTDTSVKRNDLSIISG

T1 sequence (O14842 whole entry): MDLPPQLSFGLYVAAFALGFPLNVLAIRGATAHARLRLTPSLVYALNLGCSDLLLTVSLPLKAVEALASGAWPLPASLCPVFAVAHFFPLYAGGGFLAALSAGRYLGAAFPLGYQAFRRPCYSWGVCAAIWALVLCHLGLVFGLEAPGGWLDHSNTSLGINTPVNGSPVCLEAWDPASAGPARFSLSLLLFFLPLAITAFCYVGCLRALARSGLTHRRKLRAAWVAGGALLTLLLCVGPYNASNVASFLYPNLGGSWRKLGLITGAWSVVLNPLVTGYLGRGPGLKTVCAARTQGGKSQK

Row | SMILES | %max [1] [%] | EC50 [2] [nM] | also measured
1 | O=C(O)CCc1ccc(OCc2ccc(CN3CCC4(CC3)CC(CCOc3ccncc3)CCO4)cc2)cc1 (stereo not given) | 48.5 | 6100 | –
2 | Cc1cnc(C)c(OCCC2CCOC3(CCN(Cc4ccc(COc5ccc(CCC(=O)O)cc5)cc4)CC3)C2)n1 (stereo not given) | 80.2 | 1140 | –
3 | O=C(O)CCc1ccc(OCc2ccc(CN3CCC4(CCCCO4)CC3)cc2)cc1 | – | > 20000 | –
4 | O=C(O)CCc1ccc(OCc2ccc(CN3CCC4(CC3)CC(CCOc3cnccn3)CCO4)cc2)cc1 (stereo not given) | 83.5 | 1480 | –
5 | Cc1cccc(OCCC2CCOC3(CCN(Cc4ccc(COc5ccc(CCC(=O)O)cc5)cc4)CC3)C2)n1.Cl.Cl (stereo not given) | 100 | 260 | CL int at 2 µM [3]: 72.8 µL/min/mg; Papp A→B at 2 h, 10 µM [4]: 7.3 ×10⁻⁶ cm/s; half-life at 2 µM [5]: 22.9 min; EC50 [6]: > 10000 nM; solubility kinetic [7]: 228 µM; EC50 [8]: > 10000 nM; EC50 [9]: > 10000 nM
6 | O=C(O)CCc1ccc(OCc2ccc(CN3CCC4(CC3)CC(CCOc3nc(C5CC5)nc5c3CCC5)CCO4)cc2)cc1 (stereo not given) | 60.5 | 1210 | –
7 | O=C(O)CCc1ccc(OCc2ccc(CN3CCC4(CC3)CC(CCOc3ccc(C(F)(F)F)cn3)CCO4)cc2)cc1 (stereo not given) | 79.2 | 33500 | –
8 | Cc1nccnc1OCCC1CCOC2(CCN(Cc3ccc(COc4ccc(CCC(=O)O)cc4)cc3)CC2)C1 (stereo not given) | 105 | 1270 | –
9 | Cc1ccnc(OCCC2CCOC3(CCN(Cc4ccc(COc5ccc(CCC(=O)O)cc5)cc4)CC3)C2)c1 (stereo not given) | 110 | 1110 | –
10 | O=C(O)CCc1ccc(OCc2ccc(CN3CCC4(CC3)CC(CCOc3ncccn3)CCO4)cc2)cc1 (stereo not given) | 54.5 | 3870 | –
11 | O=C(O)CCc1ccc(OCc2ccc(CN3CCC4(CC3)CC(CCOc3ccc(F)cc3)CCO4)cc2)cc1 (stereo not given) | 55 | 2060 | –
12 | O=C(O)CCc1ccc(OCc2ccc(CN3CCC4(CC3)CC(Oc3ccccn3)CCO4)cc2)cc1 (stereo not given) | – | 900 | –
13 | O=C(O)CCc1ccc(OCc2ccc(CN3CCC4(CC3)CC(CCOc3ccc5ccccc5n3)CCO4)cc2)cc1 (stereo not given) | 83.4 | 2360 | –
14 | O=C(O)CCc1ccc(OCc2ccc(CN3CCC4(CC3)CC(CCOc3cccnc3)CCO4)cc2)cc1 (stereo not given) | 61.7 | 2560 | –
15 | O=C(O)CCc1ccc(OCc2ccc(CN3CCC4(CC3)CC(CCOc3ncnc5c3CCC5)CCO4)cc2)cc1 (stereo not given) | 78.4 | 1260 | –
